Measured values: ChEMBL document CHEMBL1212781, “VIM-19, a metallo-beta-lactamase with increased carbapenemase activity from Escherichia coli and Klebsiella pneumoniae” (2010)
In brackets after ≈: the same amount, converted by molar mass.

Experiments:
Format in all cases: functional
Escherichia coli [1] = experiment: Antimicrobial activity in Escherichia coli J53 strain
In short: (§1)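 MICs were determined by Etest on Mueller-Hinton agar plates incubated at 37°C. Susceptibility was interpreted according to CLSI guidelines.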

Escherichia coli [2] = experiment: Antimicrobial activity in Escherichia coli TOP10 strain; in short: as §1
Escherichia coli [3] = experiment: microbe, parasite or virus in culture; details: TOP10
Klebsiella pneumoniae [4] = experiment: Antimicrobial activity in Klebsiella pneumoniae DIH-2 clinical isolate expressing beta-lactamase VIM-19 by Etest
Escherichia coli [5] = experiment: microbe, parasite or virus in culture; details: TOP10; remark: listed apart in the source
Escherichia coli [6] = experiment: Antimicrobial activity in Escherichia coli J53 transconjugate with Escherichia coli DIH-1 expressing natural plasmid containing beta-lactamase VIM-19
In short: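 Transconjugants came from liquid mating-out at 37°C with azide-resistant E. coli J53 as recipient, selected on agar with amoxicillin (50 μg/ml) plus azide (100 μg/ml). MICs were then read by Etest on Mueller-Hinton agar at 37°C and interpreted per CLSI.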

Escherichia coli [7] = experiment: microbe, parasite or virus in culture; details: TOP10; remark: listed apart in the source
Escherichia coli [8] = experiment: Antimicrobial activity in Escherichia coli DIH-1 expressing beta-lactamase VIM-19 by Etest
In short: (§2)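 MICs read by Etest on Mueller-Hinton agar incubated at 37°C. Susceptibility was categorized according to CLSI guidelines. Transconjugants were obtained in E. coli J53 by liquid mating at 37°C, with selection on agar containing amoxicillin (50 μg/ml) and azide (100 μg/ml).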

Escherichia coli [9] = experiment: microbe, parasite or virus in culture; details: TOP10; remark: listed apart in the source
Escherichia coli [10] = experiment: Antimicrobial activity in Escherichia coli TOP10 hourbouring recombinant plasmid VIM-4 by Etest in presence of 4 ug/ml clavulanic acid; in short: as §2
Escherichia coli [11] = experiment: Antimicrobial activity in Escherichia coli J53 strain in presence of 4 ug/ml clavulanic acid
In short: (§3)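 MIC by Etest on Mueller-Hinton agar plates at 37°C, with susceptibility interpreted per CLSI guidelines.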

Klebsiella pneumoniae [12] = experiment: Antimicrobial activity in Klebsiella pneumoniae DIH-2 clinical isolate expressing beta-lactamase VIM-19 by Etest in presence of 4 ug/ml clavulanic acid; in short: as §2
Escherichia coli [13] = experiment: Antimicrobial activity in Escherichia coli TOP10 strain in presence of 4 ug/ml clavulanic acid; in short: as §3
Escherichia coli [14] = experiment: Antimicrobial activity in Escherichia coli DIH-1 expressing beta-lactamase VIM-19 by Etest in presence of 4 ug/ml clavulanic acid; in short: as §2
Escherichia coli [15] = experiment: Antimicrobial activity in Escherichia coli TOP10 hourbouring recombinant plasmid VIM-19 by Etest in presence of 4 ug/ml clavulanic acid; in short: as §2
Escherichia coli [16] = experiment: Antimicrobial activity in Escherichia coli J53 transconjugate with Escherichia coli DIH-1 expressing natural plasmid containing beta-lactamase VIM-19 in presence of 4 ug/ml clavulanic acid; in short: as §2

SMILES | MIC (Escherichia coli [1]) | MIC (Escherichia coli [2]) | MIC (Escherichia coli [3]) | MIC (Klebsiella pneumoniae [4]) | MIC (Escherichia coli [5]) | MIC (Escherichia coli [6]) | MIC (Escherichia coli [7]) | MIC (Escherichia coli [8]) | MIC (Escherichia coli [9]) | MIC (Escherichia coli [10]) | MIC (Escherichia coli [11]) | MIC (Klebsiella pneumoniae [12]) | MIC (Escherichia coli [13]) | MIC (Escherichia coli [14]) | MIC (Escherichia coli [15]) | MIC (Escherichia coli [16])
C[C@@H](O)[C@H]1C(=O)N2C(C(=O)O)=C(S[C@@H]3CN[C@H](C(=O)Nc4cccc(C(=O)O)c4)C3)[C@H](C)[C@H]12 | 0.006 µg/mL (≈ 0.0126 µM) | 0.006 µg/mL (≈ 0.0126 µM) | 2 µg/mL (≈ 4.21 µM) | 16 µg/mL (≈ 33.6 µM) | 2 µg/mL (≈ 4.21 µM) | 1.5 µg/mL (≈ 3.15 µM) | 0.125 µg/mL (≈ 0.263 µM) | 16 µg/mL (≈ 33.6 µM) | 0.125 µg/mL (≈ 0.263 µM) | – | – | – | – | – | – | –
CC1(C)S[C@@H]2[C@H](NC(=O)[C@H](N)c3ccc(O)cc3)C(=O)N2[C@H]1C(=O)O [AMOXICILLIN] | 4 µg/mL (≈ 10.9 µM) | 4 µg/mL (≈ 10.9 µM) | > 512 µg/mL | > 512 µg/mL | > 512 µg/mL | > 512 µg/mL | – | > 512 µg/mL | – | > 512 µg/mL | 4 µg/mL | > 512 µg/mL | 4 µg/mL | > 512 µg/mL | > 512 µg/mL | > 512 µg/mL
C[C@H]1[C@H](NC(=O)/C(=N\OC(C)(C)C(=O)O)c2csc(N)n2)C(=O)N1S(=O)(=O)O [AZTREONAM] | – | – | – | – | – | – | – | 4 µg/mL (≈ 9.19 µM) | 0.12 µg/mL (≈ 0.276 µM) | – | – | – | – | – | – | –
CO/N=C(\C(=O)N[C@@H]1C(=O)N2C(C(=O)O)=C(COC(C)=O)CS[C@H]12)c1csc(N)n1 [CEFOTAXIME] | 0.12 µg/mL (≈ 0.263 µM) | 0.12 µg/mL (≈ 0.263 µM) | 64 µg/mL (≈ 141 µM) | > 512 µg/mL | 64 µg/mL (≈ 141 µM) | 64 µg/mL (≈ 141 µM) | 32 µg/mL (≈ 70.3 µM) | > 512 µg/mL | 64 µg/mL (≈ 141 µM) | – | – | – | – | – | – | –
CO[C@@]1(NC(=O)Cc2cccs2)C(=O)N2C(C(=O)O)=C(COC(N)=O)CS[C@@H]21 [CEFOXITIN] | 4 µg/mL (≈ 9.36 µM) | 4 µg/mL (≈ 9.36 µM) | 256 µg/mL (≈ 599 µM) | > 512 µg/mL | 256 µg/mL (≈ 599 µM) | 256 µg/mL (≈ 599 µM) | 256 µg/mL (≈ 599 µM) | > 512 µg/mL | 256 µg/mL (≈ 599 µM) | – | – | – | – | – | – | –
CO/N=C(\C(=O)N[C@@H]1C(=O)N2C(C(=O)[O-])=C(C[n+]3cccc4c3CCC4)CS[C@H]12)c1csc(N)n1 [CEFPIROME] | 0.12 µg/mL (≈ 0.233 µM) | 0.06 µg/mL (≈ 0.117 µM) | 2 µg/mL (≈ 3.89 µM) | 64 µg/mL (≈ 124 µM) | 2 µg/mL (≈ 3.89 µM) | 2 µg/mL (≈ 3.89 µM) | 32 µg/mL (≈ 62.2 µM) | 32 µg/mL (≈ 62.2 µM) | 32 µg/mL (≈ 62.2 µM) | – | – | – | – | – | – | –
CC(C)(O/N=C(\C(=O)N[C@@H]1C(=O)N2C(C(=O)[O-])=C(C[n+]3ccccc3)CS[C@H]12)c1csc(N)n1)C(=O)O [CEFTAZIDIME] | 0.06 µg/mL (≈ 0.11 µM) | 0.06 µg/mL (≈ 0.11 µM) | 32 µg/mL (≈ 58.5 µM) | 128 µg/mL (≈ 234 µM) | 32 µg/mL (≈ 58.5 µM) | 32 µg/mL (≈ 58.5 µM) | 512 µg/mL (≈ 937 µM) | > 512 µg/mL | 512 µg/mL (≈ 937 µM) | – | – | – | – | – | – | –
